Measured values from ChEMBL document CHEMBL4837218, “Synthesis and in vitro antitumour activity of 4(R)-methyl-3-O-phosphonomethyl-α-l-threose nucleosides” (Eur J Med Chem, 2021).
Activity calls are given as the source filed them. The rule behind the calls is not given here.

Tests used:
MCF7 [1] = test: Anticancer activity against human MCF7 cells assessed as inhibition of cell growth measured after 72 hrs by MTT assay; format: functional, cell-based; conditions: MCF7, 72 h
Procedure, shortened: (§1)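 Cells seeded at 3000 exponentially growing cells/well and incubated 12 h at 37 °C. Medium then replaced with fresh medium containing graded compound concentrations for 72 h; 5-FU positive control. MTT (5 mg/mL solution) added for 4 h, formazan dissolved in DMSO, absorbance read at 570 nm (reference 630 nm). Relative percentage inhibition of viable cells calculated; IC50 reported as mean ± standard deviation.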

SW-620 = test: Antiproliferative activity against human SW-620 cells assessed as cell growth inhibition measured after 72 hrs by MTT assay; format: functional, cell-based; conditions: SW-620, 72 h; procedure, shortened: as §1
ECa-109 cell line = test: Antiproliferative activity against human ECa-109 cells assessed as cell growth inhibition measured after 72 hrs by MTT assay; format: functional, cell-based; conditions: ECa-109, 72 h; procedure, shortened: as §1
MCF7 [2] = test: Potency index, ratio of 5-FU IC50 to test compound IC50 for anticancer activity against human MCF7 cells measured after 72 hrs by MTT assay; format: functional
Procedure, shortened: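 MTT assay: 3000 exponentially growing cells per well, 12 h at 37 °C. Medium replaced with compound at a range of concentrations for 72 h. MTT (5 mg/mL stock) added for 4 h, formazan dissolved in DMSO. Absorbance read at 570 nm (reference 630 nm); percent inhibition gives IC50. Index is 5-FU IC50 divided by test-compound IC50.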

MCF7 [3] = test: Cell cycle arrest in human MCF7 cells assessed as accumulation at G2/M phase at 1 uM measured after 48 hrs by propidium iodide staining based flow cytometry (reference value: 0.01 %); format: functional
MDA-MB-231 [4] = test: Cell cycle arrest in human MDA-MB-231 cells assessed as accumulation at G2/M phase at 3 uM measured after 48 hrs by propidium iodide staining based flow cytometry (reference value: 15.46 %); format: functional
MDA-MB-231 [5] = test: Cell cycle arrest in human MDA-MB-231 cells assessed as accumulation at G1 phase at 6 uM measured after 48 hrs by propidium iodide staining based flow cytometry (reference value: 46.28 %); format: functional
MDA-MB-231 [6] = test: Cell cycle arrest in human MDA-MB-231 cells assessed as accumulation at G2/M phase at 6 uM measured after 48 hrs by propidium iodide staining based flow cytometry (reference value: 15.46 %); format: functional
MDA-MB-231 [7] = test: Cell cycle arrest in human MDA-MB-231 cells assessed as accumulation at S phase at 9 uM measured after 48 hrs by propidium iodide staining based flow cytometry (reference value: 35.54 %); format: functional
MDA-MB-231 [8] = test: Induction of apoptosis in human MDA-MB-231 cells assessed as late apoptotic cells at 9 uM measured after 48 hrs by Annexin V-FITC/propidium iodide staining based flow cytometric analysis (reference value: 0.3 %); format: functional
MCF7 [9] = test: Induction of mitochondrial membrane potential loss in human MCF7 cells assessed as green fluorescence intensity at 2 uM measured after 48 hrs by JC1 staining-based flow cytometry analysis (reference value: 8.1 %); format: functional
MDA-MB-231 [10] = test: Induction of mitochondrial membrane potential loss in human MDA-MB-231 cells assessed as red fluorescence intensity at 3 uM measured after 48 hrs by JC1 staining-based flow cytometry analysis (reference value: 99.2 %); format: functional
MCF7 [11] = test: Induction of DNA damage in human MCF7 cells assessed as increase in ATM protein expression at 1 to 4 uM measured after 48 hrs by western blot analysis; format: functional, cell-based; conditions: dose 1-4 µM
Procedure, shortened: (§2)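 Cells exposed to graded concentrations for 48 h, then proteins extracted. Run on SDS-PAGE (5–15% gels) and transferred to nitrocellulose. Blocked 2 h in 5% nonfat milk in PBS/0.1% Tween 20, primary antibody overnight at 4 °C, biotin-conjugated secondary 1 h. Visualized on X-ray film with densitometric quantitation; three independent experiments.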

MCF7 [12] = test: Induction of DNA damage in human MCF7 cells assessed as increase in Chk2 protein expression at 1 to 4 uM measured after 48 hrs by western blot analysis; format: functional, cell-based; conditions: dose 1-4 µM; procedure, shortened: as §2
MCF7 [13] = test: Induction of G2/M phase cell cycle arrest in human MCF7 cells assessed as decrease in p-cdc2 protein expression at 1 to 4 uM measured after 48 hrs by western blot analysis; format: functional, cell-based; conditions: dose 1-4 µM; procedure, shortened: as §2
MDA-MB-231 [14] = test: Induction of DNA damage in human MDA-MB-231 cells assessed as increase in Chk1 protein expression at 3 to 9 uM measured after 48 hrs by western blot analysis; format: functional, cell-based; conditions: dose 3-9 µM; procedure, shortened: as §2
MDA-MB-231 [15] = test: Induction of DNA damage in human MDA-MB-231 cells assessed as increase in Chk2 protein expression at 3 to 9 uM measured after 48 hrs by western blot analysis; format: functional, cell-based; conditions: dose 3-9 µM; procedure, shortened: as §2
MCF7 [16] = test: Induction of apoptosis in human MCF7 cells assessed as increase in cleaved caspase 7 protein expression at 1 to 4 uM measured after 48 hrs by western blot analysis; format: functional, cell-based; conditions: dose 1-4 µM
Procedure, shortened: (§3)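 MCF-7 and MDA-MB-231 breast cancer cells treated 48 h with a concentration series, then lysed for protein. SDS-PAGE on 5–15% gels, transfer to nitrocellulose. Blocked 2 h in 5% nonfat milk/PBS-0.1% Tween 20, primary antibodies overnight at 4 °C, biotin-conjugated secondary 1 h. X-ray film detection with densitometric quantification.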

MCF7 [17] = test: Induction of apoptosis in human MCF7 cells assessed as increase in Bax to Bcl2 ratio at 1 to 4 uM measured after 48 hrs by western blot analysis; format: functional, cell-based; conditions: dose 1-4 µM; procedure, shortened: as §3
MDA-MB-231 [18] = test: Induction of apoptosis in human MDA-MB-231 cells assessed as increase in Bax to Bcl2 ratio at 3 to 9 uM measured after 48 hrs by western blot analysis; format: functional, cell-based; conditions: dose 3-9 µM; procedure, shortened: as §3
MCF7 [19] = test: Induction of G2/M phase cell cycle arrest in human MCF7 cells assessed as upregulation of p-cdc25c protein expression at 4 uM measured after 48 hrs in presence of cdc25c inhibitor, NSC663284 by western blot analysis; format: functional, cell-based
Procedure, shortened: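 Four groups (untreated, test compound, 0.3 NSC663284, combination) treated 48 h before protein extraction. Lysates resolved by SDS-PAGE (5–15%) and blotted to nitrocellulose. Blocked 2 h in 5% milk/PBS-0.1% Tween 20, primary antibody overnight at 4 °C, biotinylated secondary 1 h. Detected on X-ray film and quantified by densitometry.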

MDA-MB-231 [20] = test: Induction of G2/M phase cell cycle arrest in human MDA-MB-231 cells assessed as upregulation of p-cdc25c protein expression at 9 uM measured after 48 hrs in presence of cdc25c inhibitor, NSC663284 by western blot analysis; format: functional, cell-based
MCF7 [21] = test: Induction of apoptosis in human MCF7 cells assessed as increase in cleaved PARP protein expression at 4 uM measured after 48 hrs in presence of cdc25c inhibitor, NSC663284 by western blot analysis; format: functional, cell-based
Procedure, shortened: (§4)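 Four arms per cell line: untreated, test compound, 0.3 µM NSC663284 alone, and combination. Proteins harvested after 48 h and resolved by SDS-PAGE on 5–15% gels, transferred to nitrocellulose. Blocked 2 h in milk/PBS-Tween, primary antibodies overnight at 4 °C, biotin-conjugated secondary. Read on X-ray film with densitometry.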

MCF7 [22] = test: Induction of apoptosis in human MCF7 cells assessed as increase in cleaved caspase 7 protein expression at 4 uM measured after 48 hrs in presence of cdc25c inhibitor, NSC663284 by western blot analysis; format: functional, cell-based; procedure, shortened: as §4

- IC50 (MCF7 [1]): 0.476 µM
- IC50 (SW-620): 6.62 µM
Structure (SMILES): C[C@H]1O[C@@H](n2cnc3c(N)nc(F)nc32)[C@H](O)[C@H]1OCP(=O)([O-])[O-].[Na+].[Na+]
- IC50 (ECa-109 cell line): 2.57 µM
- Ratio IC50 (MCF7 [2]): 41
- Activity (MCF7 [3]): 16.26%
- Activity (MDA-MB-231 [4]): 20.27%
- Activity (MDA-MB-231 [5]): 37.3%
- Activity (MDA-MB-231 [6]): 28.54%
- Activity (MDA-MB-231 [7]): 32.34%
- Activity (MDA-MB-231 [8]): 16%
- Activity (MCF7 [9]): 32.8%
- Activity (MDA-MB-231 [10]): 98.6%
- Activity (MCF7 [11]): Active
- Activity (MCF7 [12]): Active
- Activity (MCF7 [13]): Active
- Activity (MDA-MB-231 [14]): Active
- Activity (MDA-MB-231 [15]): Active
- Activity (MCF7 [16]): Active
- Activity (MCF7 [17]): Active
- Activity (MDA-MB-231 [18]): Active
- Activity (MCF7 [19]): inactive
- Activity (MDA-MB-231 [20]): inactive
- Activity (MCF7 [21]): inactive
- Activity (MCF7 [22]): inactive
